Measurements as given in ChEMBL document CHEMBL1629540 (J Med Chem, 2010).

Assays:
[1] = Displacement of [3H]AMPA from AMPA receptor in rat brain membrane; type: cell membranes
Procedure, shortened: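 Rat cortical synaptosomal membranes, competition with 5 nM [3H]AMPA (55.5 Ci/mmol). IC50 given as the antilog of the mean log value from three individual experiments.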

[2] = biological target: Glutamate receptor ionotropic, kainate 3 (Rattus norvegicus, UniProt P42264); experiment: Displacement of [3H[SYM2081 from rat recombinant GluK3a expressed in […] cells; type: cell-based
Chain of Glutamate receptor ionotropic, kainate 3 (P42264 whole entry): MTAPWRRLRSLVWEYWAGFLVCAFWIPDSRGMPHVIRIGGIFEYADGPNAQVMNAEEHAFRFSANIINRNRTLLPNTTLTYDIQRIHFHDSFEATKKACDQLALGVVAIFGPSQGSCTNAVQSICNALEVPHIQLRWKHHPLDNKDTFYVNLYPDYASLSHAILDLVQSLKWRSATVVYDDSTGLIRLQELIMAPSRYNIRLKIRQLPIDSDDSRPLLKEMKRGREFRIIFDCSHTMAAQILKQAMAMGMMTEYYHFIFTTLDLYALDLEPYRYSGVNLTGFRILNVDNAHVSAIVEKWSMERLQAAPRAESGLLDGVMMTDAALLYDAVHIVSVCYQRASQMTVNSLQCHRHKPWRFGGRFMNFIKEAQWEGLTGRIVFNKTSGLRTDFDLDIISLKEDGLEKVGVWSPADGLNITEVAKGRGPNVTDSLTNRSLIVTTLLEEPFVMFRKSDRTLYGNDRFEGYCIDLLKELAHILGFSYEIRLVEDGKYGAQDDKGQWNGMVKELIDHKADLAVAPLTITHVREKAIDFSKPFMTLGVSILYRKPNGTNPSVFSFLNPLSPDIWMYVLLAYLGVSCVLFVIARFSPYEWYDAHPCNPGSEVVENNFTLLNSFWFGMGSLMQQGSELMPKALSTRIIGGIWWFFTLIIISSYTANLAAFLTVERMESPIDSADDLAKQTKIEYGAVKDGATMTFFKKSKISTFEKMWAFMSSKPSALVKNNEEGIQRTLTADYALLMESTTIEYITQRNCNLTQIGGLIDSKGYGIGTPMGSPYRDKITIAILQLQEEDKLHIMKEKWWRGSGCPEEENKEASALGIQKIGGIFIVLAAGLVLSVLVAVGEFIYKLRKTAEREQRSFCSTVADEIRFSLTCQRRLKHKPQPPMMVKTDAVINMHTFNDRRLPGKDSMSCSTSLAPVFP
Procedure, shortened: (§1)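 Competition binding to membranes from Sf9 cells infected with recombinant baculovirus encoding rat GluK subunits. Radioligand 1-5 nM [3H]SYM2081 (47.9 Ci/mmol), 12-16 ligand concentrations. At least three experiments, each in triplicate, reported as Ki mean ± SEM.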

[3] = Displacement of [3H]KA from kainate receptor in rat brain membrane; type: cell membranes
Procedure, shortened: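 Rat cortical synaptosomal membranes, competition with 5 nM [3H]KA (58.0 Ci/mmol). IC50 given as the antilog of the mean log value from three individual experiments.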

Glutamate receptor 3 [4] = biological target: T1, Glutamate receptor 3 (Rattus norvegicus, UniProt P19492); experiment: Displacement of [3H[AMPA from rat recombinant GluA3o expressed in […] cells; type: cell-based
T1 sequence (P19492 whole entry): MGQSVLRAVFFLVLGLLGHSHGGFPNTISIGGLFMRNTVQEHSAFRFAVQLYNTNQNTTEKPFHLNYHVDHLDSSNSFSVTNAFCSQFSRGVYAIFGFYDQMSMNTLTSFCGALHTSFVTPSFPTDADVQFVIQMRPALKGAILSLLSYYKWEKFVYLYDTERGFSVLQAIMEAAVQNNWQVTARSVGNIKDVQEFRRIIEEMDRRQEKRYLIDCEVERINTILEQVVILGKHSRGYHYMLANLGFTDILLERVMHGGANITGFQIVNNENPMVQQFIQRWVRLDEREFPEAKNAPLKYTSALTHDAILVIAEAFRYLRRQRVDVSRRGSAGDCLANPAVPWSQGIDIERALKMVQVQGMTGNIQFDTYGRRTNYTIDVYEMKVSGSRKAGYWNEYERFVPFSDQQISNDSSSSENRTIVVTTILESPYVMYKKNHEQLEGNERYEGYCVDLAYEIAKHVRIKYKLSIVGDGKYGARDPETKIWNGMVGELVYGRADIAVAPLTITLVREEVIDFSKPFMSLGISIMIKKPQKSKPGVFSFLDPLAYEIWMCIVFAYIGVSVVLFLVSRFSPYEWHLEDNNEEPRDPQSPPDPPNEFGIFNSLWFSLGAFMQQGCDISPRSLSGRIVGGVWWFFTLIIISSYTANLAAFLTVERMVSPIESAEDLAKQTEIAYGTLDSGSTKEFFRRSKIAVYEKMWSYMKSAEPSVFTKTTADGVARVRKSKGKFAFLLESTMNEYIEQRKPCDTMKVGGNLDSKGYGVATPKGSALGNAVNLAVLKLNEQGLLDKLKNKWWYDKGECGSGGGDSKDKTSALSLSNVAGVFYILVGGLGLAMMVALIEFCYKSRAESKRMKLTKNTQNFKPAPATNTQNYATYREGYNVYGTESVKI
Procedure, shortened: (§2)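 Competition binding to membranes from Sf9 cells infected with recombinant baculovirus encoding rat flop GluA subunits. Radioligand 2-5 nM (RS)-[3H]AMPA, 12-16 ligand concentrations. At least three experiments, each in triplicate, reported as Ki mean ± SEM.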

Glutamate receptor 4 [5] = biological target: T2, Glutamate receptor 4 (Rattus norvegicus, UniProt P19493); experiment: Displacement of [3H[AMPA from rat recombinant GluA4o expressed in […] cells; type: cell-based; procedure, shortened: as §2
T2 sequence (P19493 whole entry): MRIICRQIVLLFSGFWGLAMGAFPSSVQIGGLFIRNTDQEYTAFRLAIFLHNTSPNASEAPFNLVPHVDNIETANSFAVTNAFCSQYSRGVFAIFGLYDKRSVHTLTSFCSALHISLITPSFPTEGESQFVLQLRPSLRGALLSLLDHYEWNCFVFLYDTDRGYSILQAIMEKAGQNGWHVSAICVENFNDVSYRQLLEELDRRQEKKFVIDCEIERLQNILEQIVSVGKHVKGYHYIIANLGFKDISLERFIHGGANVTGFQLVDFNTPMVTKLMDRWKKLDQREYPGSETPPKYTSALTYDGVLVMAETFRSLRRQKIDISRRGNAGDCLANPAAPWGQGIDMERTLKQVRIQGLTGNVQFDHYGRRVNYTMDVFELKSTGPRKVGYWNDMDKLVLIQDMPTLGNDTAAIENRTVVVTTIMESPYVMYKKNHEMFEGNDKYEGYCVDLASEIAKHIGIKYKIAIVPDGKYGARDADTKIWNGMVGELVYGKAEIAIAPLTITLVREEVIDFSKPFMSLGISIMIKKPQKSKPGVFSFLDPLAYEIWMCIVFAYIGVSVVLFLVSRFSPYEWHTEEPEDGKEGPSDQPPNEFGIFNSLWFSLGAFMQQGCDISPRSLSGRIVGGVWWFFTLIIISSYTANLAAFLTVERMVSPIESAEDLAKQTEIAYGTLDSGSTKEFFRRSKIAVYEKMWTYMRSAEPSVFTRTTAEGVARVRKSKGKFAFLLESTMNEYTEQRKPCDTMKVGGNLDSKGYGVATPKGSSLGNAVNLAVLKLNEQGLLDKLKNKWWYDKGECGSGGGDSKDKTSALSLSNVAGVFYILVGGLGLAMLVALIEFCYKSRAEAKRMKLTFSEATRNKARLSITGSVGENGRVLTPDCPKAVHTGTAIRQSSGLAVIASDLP

Glutamate receptor 1 [6] = biological target: T3, Glutamate receptor 1 (Rattus norvegicus, UniProt P19490); experiment: Agonist activity at rat recombinant GluA1i expressed in Xenopus laevis oocytes by two-electrode voltage clamp assay; type: functional, cell-based, Oocyte
Procedure, shortened: (§3)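 Rat homomeric flip-isoform GluA subunits expressed in Xenopus laevis oocytes, measured by two-electrode voltage clamp. Highest concentration tested 3 mM. Responses normalized to the maximum response in each oocyte. Three to five experiments per receptor, each in duplicate. EC50 obtained by fitting I = Imax/(1 + (10^logEC50/10^log[A])^nH), giving Imax and Hill coefficient.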

[7] = biological target: Glutamate receptor ionotropic, kainate 1 (Rattus norvegicus, UniProt P22756); experiment: Displacement of [3H[SYM2081 from rat recombinant GluK1(Q)1b expressed in […] cells; type: cell-based
Glutamate receptor 1 [8] = biological target: T3, Glutamate receptor 1; experiment: Displacement of [3H[AMPA from rat recombinant GluA1o expressed in […] cells; type: cell-based; procedure, shortened: as §2
Glutamate receptor 2 [9] = biological target: T4, Glutamate receptor 2 (Rattus norvegicus, UniProt P19491); experiment: Agonist activity at rat recombinant GluA2(Q)i expressed in Xenopus laevis oocytes by two-electrode voltage clamp assay; type: functional, cell-based, Oocyte
T4 sequence (P19491 whole entry): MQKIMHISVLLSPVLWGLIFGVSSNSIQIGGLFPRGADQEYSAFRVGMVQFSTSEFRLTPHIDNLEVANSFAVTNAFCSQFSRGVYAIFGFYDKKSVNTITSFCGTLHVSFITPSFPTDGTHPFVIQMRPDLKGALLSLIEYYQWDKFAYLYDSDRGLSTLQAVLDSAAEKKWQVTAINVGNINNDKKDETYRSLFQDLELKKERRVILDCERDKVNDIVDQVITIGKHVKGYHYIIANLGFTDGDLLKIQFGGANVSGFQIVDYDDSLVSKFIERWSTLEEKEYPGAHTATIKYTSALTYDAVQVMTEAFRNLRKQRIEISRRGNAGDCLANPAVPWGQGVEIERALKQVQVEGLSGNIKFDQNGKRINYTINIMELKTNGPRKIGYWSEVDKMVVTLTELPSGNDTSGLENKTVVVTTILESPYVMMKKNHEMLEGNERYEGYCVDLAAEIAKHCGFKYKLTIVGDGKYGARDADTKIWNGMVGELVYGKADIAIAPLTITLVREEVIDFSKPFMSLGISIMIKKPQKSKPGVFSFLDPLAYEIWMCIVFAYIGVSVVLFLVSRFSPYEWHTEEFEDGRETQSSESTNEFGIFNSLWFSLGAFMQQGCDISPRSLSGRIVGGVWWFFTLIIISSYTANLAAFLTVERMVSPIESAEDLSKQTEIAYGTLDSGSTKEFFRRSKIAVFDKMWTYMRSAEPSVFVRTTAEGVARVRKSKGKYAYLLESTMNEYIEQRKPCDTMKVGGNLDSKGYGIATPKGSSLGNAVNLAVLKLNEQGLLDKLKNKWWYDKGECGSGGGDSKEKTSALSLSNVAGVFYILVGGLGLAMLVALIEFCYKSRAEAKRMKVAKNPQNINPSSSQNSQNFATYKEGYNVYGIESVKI
Procedure, shortened: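 Homomeric rat GluA2(Q) flip receptors expressed in Xenopus laevis oocytes and recorded by two-electrode voltage clamp. Agonist-evoked currents were normalised to the maximum response in each oocyte. EC50 was obtained by fitting the concentration-response data to a logistic equation giving Imax and the Hill coefficient.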

[10] = biological target: Glutamate receptor ionotropic, kainate 2 (Rattus norvegicus, UniProt P42260); experiment: Displacement of [3H[SYM2081 from rat recombinant GluK2(VCR)a expressed in […] cells; type: cell-based; procedure, shortened: as §1
Chain of Glutamate receptor ionotropic, kainate 2 (P42260 whole entry): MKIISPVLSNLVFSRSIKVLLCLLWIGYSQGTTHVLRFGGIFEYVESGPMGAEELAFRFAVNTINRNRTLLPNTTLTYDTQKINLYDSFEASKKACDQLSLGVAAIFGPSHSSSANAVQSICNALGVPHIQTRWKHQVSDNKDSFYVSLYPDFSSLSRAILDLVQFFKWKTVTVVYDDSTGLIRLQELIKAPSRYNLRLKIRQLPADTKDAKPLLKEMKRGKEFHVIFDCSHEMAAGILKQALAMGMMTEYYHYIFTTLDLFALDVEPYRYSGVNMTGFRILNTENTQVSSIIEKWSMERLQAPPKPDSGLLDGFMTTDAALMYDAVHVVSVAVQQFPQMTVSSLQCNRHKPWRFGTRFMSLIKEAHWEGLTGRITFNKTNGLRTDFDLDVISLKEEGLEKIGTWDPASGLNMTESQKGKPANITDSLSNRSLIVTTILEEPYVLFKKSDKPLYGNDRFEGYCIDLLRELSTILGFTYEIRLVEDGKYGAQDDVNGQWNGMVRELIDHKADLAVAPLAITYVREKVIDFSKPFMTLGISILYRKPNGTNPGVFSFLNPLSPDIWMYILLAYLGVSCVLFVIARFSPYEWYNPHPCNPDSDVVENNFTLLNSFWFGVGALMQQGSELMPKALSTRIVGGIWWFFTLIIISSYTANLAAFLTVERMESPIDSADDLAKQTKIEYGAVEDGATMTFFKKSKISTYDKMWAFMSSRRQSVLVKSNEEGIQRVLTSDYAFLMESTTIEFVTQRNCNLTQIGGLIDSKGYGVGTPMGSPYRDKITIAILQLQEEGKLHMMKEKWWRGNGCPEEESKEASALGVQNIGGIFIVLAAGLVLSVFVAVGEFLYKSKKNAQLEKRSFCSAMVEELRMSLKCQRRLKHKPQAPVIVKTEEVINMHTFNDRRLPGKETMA

Glutamate receptor 2 [11] = biological target: Glutamate receptor 2 (Homo sapiens, UniProt P42262); experiment: Displacement of [3H]AMPA from GluA2-S1S2 receptor
Chain of Glutamate receptor 2 (Homo sapiens, UniProt P42262) (P42262 whole entry): as the sequence (P19491 whole entry) above, with T191M, A291T, G764R, P852A counted along it

Glutamate NMDA receptor = experiment: Displacement of [3H]CGP39653 from NMDA receptor in rat brain membrane; type: cell membranes
Glutamate receptor 3 [12] = biological target: T1, Glutamate receptor 3; experiment: Agonist activity at rat recombinant GluA3i expressed in Xenopus laevis oocytes by two-electrode voltage clamp assay; type: functional, cell-based, Oocyte; procedure, shortened: as §3
Glutamate receptor 4 [13] = biological target: T2, Glutamate receptor 4; experiment: Agonist activity at rat recombinant GluA4i expressed in Xenopus laevis oocytes by two-electrode voltage clamp assay; type: functional, cell-based, Oocyte; procedure, shortened: as §3
Glutamate receptor 2 [14] = biological target: T4, Glutamate receptor 2; experiment: Displacement of [3H[AMPA from rat recombinant GluA2(R)o expressed in […] cells; type: cell-based

SMILES	IC50 [1] [µM]	Ki [2] [µM]	IC50 [3] [µM]	Ki (Glutamate receptor 3 [4]) [µM]	Ki (Glutamate receptor 4 [5]) [µM]	EC50 (Glutamate receptor 1 [6]) [µM]	Ki [7] [µM]	Ki (Glutamate receptor 1 [8]) [µM]	EC50 (Glutamate receptor 2 [9]) [µM]	Ki [10] [µM]	Ki (Glutamate receptor 2 [11]) [µM]	Ki (Glutamate NMDA receptor) [µM]	EC50 (Glutamate receptor 3 [12]) [µM]	EC50 (Glutamate receptor 4 [13]) [µM]	Ki (Glutamate receptor 2 [14]) [µM]
O=C(O)C1NCCc2c1o[nH]c2=O (racemic)	0.37	29.8	> 100	4.52	13.5	82.8	4.48	0.18	34.6	> 100	0.108	> 100	637	> 1000	
NC(Cc1onc(O)c1Cl)C(=O)O (racemic)	0.22	90.5	> 100	27.5	11.9	4.7	6.8	0.13		> 100		18			0.37
N[C@H](C(=O)O)c1cc(O)no1 [IBOTENIC ACID]	> 100	1.74	22	> 100	> 100		2.43	> 100		3.23					> 100
Cc1onc(O)c1C[C@H](N)C(=O)O [(S)-AMPA]		42.7								> 1000					
O=C(O)[C@H]1Cc2c(O)noc2CN1	0.47		> 100	0.84	0.64		10.1	0.36	22.3	> 100		> 100			
O=C(O)C1Cc2c(O)noc2CN1 (racemic)		54									0.494				
